Source: PubChem BioAssay AID2097 (Broad Institute, 2009)
Among all 300,000 compounds or so, about 120 (0.04%) were called active.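 How the source made its calls: active means more than half of replicate wells score below -50%, meaning over 50% inhibition versus plate controls; inconclusive means some replicates but at most half score below -50%; inactive means no replicate scores below -50%.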 For the sample, actives were picked, then their nearest neighbours and some compounds at random.

Biological target: Glycogen synthase kinase-3 beta (Homo sapiens) (UniProt P49841)
Assay: human GSK3beta kinase inhibitors, primary screen, biochemical, cell-free homogeneous, HTS (AID 2097);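 further: 0% = median DMSO wells and -100% = median GW8510 positive control wells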
Conditions: GST-GSK3beta kinase, ADP-Glo luminescence, 60 min; at 10 µM; active compounds read low
Summary of the method: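 Assay system: GST-tagged human GSK3beta kinase, cell-free; Input: 1.6 ng GSK3beta; Medium: Tris/MgCl2 kinase buffer; Timing: 60 min enzyme reaction, room temperature; Signal: ADP-Glo luminescence quantifying ADP generated by kinase; Evaluation: score relative to plate controls; Benchmarks: DMSO neutral wells and GW8510 at 20 µM as positive.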

Sequence of Glycogen synthase kinase-3 beta (Homo sapiens) (P49841 whole entry, looked up): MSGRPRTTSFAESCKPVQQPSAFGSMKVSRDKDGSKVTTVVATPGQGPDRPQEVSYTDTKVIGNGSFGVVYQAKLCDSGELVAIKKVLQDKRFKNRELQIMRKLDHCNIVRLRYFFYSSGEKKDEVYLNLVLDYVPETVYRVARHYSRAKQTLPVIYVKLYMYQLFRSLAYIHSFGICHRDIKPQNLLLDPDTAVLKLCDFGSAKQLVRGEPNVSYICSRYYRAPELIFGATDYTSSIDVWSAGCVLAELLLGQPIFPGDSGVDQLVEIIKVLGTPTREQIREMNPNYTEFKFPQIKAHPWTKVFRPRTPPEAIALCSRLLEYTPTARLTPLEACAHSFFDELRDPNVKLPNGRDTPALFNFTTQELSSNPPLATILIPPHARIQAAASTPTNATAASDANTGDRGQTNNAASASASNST

Activity score (negative = inhibition), inactive:
CCN(CC(=O)Nc1ccccc1C(F)(F)F)C(=O)CSCc1c(C)noc1C -1.14%
CCCCn1c(=O)c(CCC(=O)OCC(=O)Nc2ccc(C)c(Cl)c2)nc2ccccc21 -3%
Cc1ccc(C2SCC(=O)N2c2ccccc2)cc1 (stereo not drawn) -1.18%
COC(=O)/C(=C\Nc1ccccc1)NC(=O)c1ccc(Cl)cc1Cl 1.73%
COC(=O)c1c(C(=O)OC)c(-c2cccc(C)c2)n2c1CS(=O)C2 (stereo not drawn) -0.0395%
COCc1ccc(C(=O)N2CCc3c([nH]c4ccccc34)C2c2ccccn2)s1 (stereo not drawn) 1.6%
CCCc1ccc(OCC(O)CN2CCN(C(=O)OCC)CC2)cc1 (stereo not drawn) 4.1%
O=c1c2c(ncn1Cc1ccccc1)nc1n2CCC1 -1.79%
CCc1nnc(NC(=O)CSCc2cc(=O)n3cc(C)sc3n2)s1 1.76%
CC(=O)N1CC[n+]2c(-c3ccc([N+](=O)[O-])cc3)csc21 -0.11%
Cc1ccc(C2=NN(C)c3nc4ccccc4n3C2)cc1 1.54%
Cc1c(CCC(=O)N[C@@H](CC(C)C)C(=O)O)c(=O)oc2c(C)c3oc4c(c3cc12)CCCC4 -23.5%
CN(Cc1ccccc1)CC(O)COc1ccc(CNCc2cc3ccccc3s2)cc1 (stereo not drawn) 2.68%
C[C@H](NC(=O)c1ccccc1Cl)C(=O)OCCOc1cccc(Cl)c1 -1.48%
Oc1c(Cl)cc(Cl)cc1/C=N/c1ncn[nH]1 0.992%
O=C(CSc1ccc(-c2ccc(-n3cccn3)cc2)nn1)Nc1ccc([N+](=O)[O-])cc1 -1.44%
COc1cc(CN2CCC(n3nccc3NC(=O)CCCc3ccccc3)CC2)ccc1O 1.56%
COc1ccccc1N1CCC(N2CCN(CC(C)(C)C)C(CCO)C2)CC1 (stereo not drawn) -1.04%
C=CCc1cccc(/C=N/NC(=O)COc2ccc(-n3cnnn3)cc2)c1O -4.1%
CC1(C)Cc2ccccc2/C(=C/C(=O)c2ccccc2)N1 -1.05%
CCN(C(=O)C1CCCN(c2nc(-c3ccc(OC)cc3)no2)C1)c1ccc(OC)cc1 (stereo not drawn) -3.3%
O=C(CCN1C(=O)C2C3C=CC(C3)C2C1=O)Oc1ccc2ccccc2c1 (stereo not drawn) 1.85%
COc1ccc(NC(=O)CCC(=O)N2CCN(S(=O)(=O)c3ccc(C)cc3)CC2)c(OC)c1 -0.163%
COc1ccc2ccccc2c1CNCc1ccccn1 -4.15%
COc1cccc(CCNC(=O)COc2cccc3c2OC(C)(C)C3)c1 1.98%
CCCN1C2CCCC1CC(NC(=O)c1cccc(OC)c1)C2 (stereo not drawn) 2.34%
CN(CCNC(=O)c1cc2c(-c3ccccc3F)nn(C)c2s1)C1CCCCC1 -2.3%
COC(=O)c1ccc(CN2C(=O)NC(c3ccccc3)(c3ccccc3)C2=O)o1 -0.96%
CCn1cc(C(=O)N[C@@H](C)C(=O)NCCO)c(=O)c2cc3c(cc21)OCO3 -0.599%
O=[N+]([O-])c1cc([N+](=O)[O-])c(Oc2cc(F)cc(F)c2F)cc1NN1CCCCC1 -1.52%
CC(NC(=O)C1CCCN(S(=O)(=O)c2ccc(-n3cnnn3)cc2)C1)c1ccc(F)cc1 (stereo not drawn) -1.62%
COc1cc(NC(=O)C2CCN(c3cnccn3)CC2)cc(OC)c1 -0.841%
O=c1[nH]c2ccccc2n2c(-c3ccccc3)nnc12 -0.961%
CCCCN(C(=O)CSCC(=O)Nc1ccc(OC)cc1)c1c(N)n(CCC)c(=O)[nH]c1=O -1.15%
Cc1nnsc1S(=O)(=O)Cc1ccccc1Cl -0.424%
CC(=O)N1c2ccc(S(=O)(=O)N3CCCC(C(=O)Nc4ccc(C)cc4C)C3)cc2CC1C (stereo not drawn) 0.432%
CCOC(OCC)c1ccc(/C=C\c2nccc(N)n2)cc1 -5.66%
Cc1cccc(CCNS(=O)(=O)c2ccc(S(=O)(=O)NC3CCCC3)cc2)c1 -0.921%
COc1ccc(C)cc1N(C)C(=O)c1coc(=O)c2ccccc12 3.14%
COc1ccc(Cl)cc1NC(=O)C(C)N1CCc2ccccc21 (stereo not drawn) 0.322%
COC(=O)[C@]1(C)N[C@H](c2ccc(-c3ccc(Cl)c(Cl)c3)cc2)[C@@H]2C(=O)N(C)C(=O)[C@@H]21 -2.15%
Cc1cc(C)c(S(=O)(=O)c2ccccc2)c(OC(=O)c2c(F)cccc2Cl)n1 7.18%
N#Cc1ccccc1Sc1ccccc1C(=O)OCC(=O)NC1CCCCC1 5.54%
Cc1cc(Br)ccc1NC(=O)c1cnc(N2CCN(c3ccccn3)CC2)c2ccccc12 -4.35%
Cc1nnc(NC(=O)CCC(=O)N2CCC(C)CC2)s1 0.523%
Cc1ccc(NC(=O)c2ccc(CSc3ncnc4nc[nH]c34)cc2)c(C)c1 -7.49%
Cc1ccc2nc(NC(=O)CSc3nc(=O)n(CCCN(C)C)c4c3CCC4)sc2c1 2.91%
Cn1c(=O)c(=O)n(C)c2cc(S(=O)(=O)CCC(=O)N3CCCCC3)ccc21 2.02%
CCN(c1ccc2c(c1)OCO2)S(=O)(=O)c1cc(Br)cc2c1N(C(=O)C1CC1)CC2 -2.85%
CCC1(CC)NC(=O)N(CC(=O)OCC(=O)Nc2ccc(C(F)(F)F)cc2)C1=O -0.836%
COC(=O)c1cc2n(n1)CCCNC2=O 2.64%
O=C(NC1CCCC1)C(NS(=O)(=O)c1ccc(Br)s1)c1ccccc1 (stereo not drawn) -0.275%
O=C(O)c1ccc2c(=O)n3c(nc2c1)/C(=C/c1ccc(OC(F)F)cc1OC(F)F)CC3 -1.21%
COCCNC(=O)C1CCN(S(=O)(=O)c2ccc3c(c2)OCCO3)CC1 -2.22%
O=C(Nc1cccc(F)c1)N1C2CCC1CC(O)(c1cccnc1)C2 (stereo not drawn) 2.54%
CC(C)NS(=O)(=O)c1ccc(OCC(=O)NC2CCCCCC2)cc1 1.95%
CC(C)NC(=O)c1ccccc1S(=O)c1ccccc1C#N (stereo not drawn) -1.11%
CC(=O)Nc1nc2c(s1)C(=O)NCC(C)(C)C2 3.79%
